# In the library only some 1.7% were active in any assay of this set; here they are far more common.
# UCH37 inh: inhibitors of human deubiquitinating enzyme UCH37; purified proteasome/UCH37, Ub-AMC cleavage fluorescence; inhibition, % (no concentration beside the values); hit rate 0.33% among 330,000;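 active = mean inhibition over replicate wells above about 20%, limit read from the data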;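 note: 0% = compound-free wells with enzyme and 100% = wells lacking proteasome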
#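 Schedule: 30 min plus 25 min, room temperature / Material: human UCH37 within purified proteasomes / Technique: AMC fluorescence intensity at 355/460 nm / Buffer or medium: pH 7.4 Tris-HCl (50 mM) with ovalbumin, ATP-MgCl2, DTT / Controls: wells without proteasome as full block, compound-free enzyme plus substrate as uninhibited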
# Rpn11 inh: blocks the human proteasome subunit Rpn11; O00487; human 26S proteasome, Ub4-pepOG fluorescence polarization; 20S core pre-blocked with epoxomicin; inhibition, % at 20 µM; hit rate 0.59% among 360,000; AID 588493;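 active = inhibition at 20 µM, scaled to each plate's controls, above about 33%, limit read from the data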
# PLC-gamma1 inh: inhibitors of human phospholipase C gamma1 | P19174 | purified PLC-gamma1, fluorogenic substrate, fluorescence | inhibition, % at 12.2 µM | hit rate 0.84% among 370,000 | AID 720700
# PLCb3 inh: blocks human PLC-beta3 enzyme activity; Purified PLC-beta3, fluorogenic substrate, fluorescence; AID 720704; hit rate 0.18% among 370,000; inhibition, % at 12.2 µM; in the data active = inhibition above about 11%;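 note: 0% = median of compound wells on plate and 100% = full blocker control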
# PLCgamma1 ctr: inhibits human PLC-gamma1 in PLC-beta3 counter-screen; shares compounds with PLC-gamma1 inh; purified PLC-gamma1, fluorogenic substrate, fluorescence; inhibition, % at 12.3 µM; hit rate 3.1% among 3,300
# PLCbeta3 conf: confirmation of human PLC-beta3 inhibitors. inhibition, % at 12.3 µM. shares compounds with PLC-gamma1 inh. purified PLC-beta3, fluorogenic substrate fluorescence. hit rate 1% among 3,300; in the data active = inhibition above about 11%
# The depositor's hits bear a star; x = not tested or not shown. Cut-off read from the data, not from the text of the source, unless noted: active = inhibition above about 9.5%; inactive = the rest.
SMILES,UCH37 inh,Rpn11 inh,PLC-gamma1 inh,PLCb3 inh,PLCgamma1 ctr,PLCbeta3 conf
O=C(NN=Cc1ccc(N2CCCCC2)o1)c1ccccc1,6.9,x,x,x,x,x
CCCCCC(=O)NN=C(C)c1ccc(NC(=O)c2ccco2)cc1,-1.7,x,x,x,x,x
CC(=O)NC1C(OCCOc2ccc(Cl)cc2C)OC(CO)C(O)C1O (stereo not drawn),4.4,2.1,-1.3,-4.5,x,x
Cc1cc(C=Nn2cnnc2)c(C)n1-c1ccc(Cl)cc1,3.4,x,x,x,x,x
O=C(CCN1C(=O)/C(=C\c2ccccc2F)SC1=S)Nc1ccc(C(=O)O)c(O)c1,x,0.2,3.6,-10.8,x,x
Cc1cccc(NC(=O)CN(C)S(=O)(=O)c2ccc(Br)cc2)n1,5.6,0.8,10.2*,2.5,-6.6,-3.9
CC(=O)N(C)c1ccc(N=Nc2ccc3ncccc3c2)cc1,14.5,-8.8,11.9*,9.6,6.5,6.2
C=CCn1c(C)c(/C=C/c2cc[n+](C)cc2)c2ccccc21,x,x,-107.3,-144.9,x,x
COc1cc(C=NNC(=O)c2nc3ccccn3c2C)cc(OC)c1O,10.5,x,x,x,x,x
COc1ccccc1NS(=O)(=O)c1cccc(C(=O)NN=C(C)c2ccc3c(c2)OCCO3)c1,2.7,x,x,x,x,x
Cc1cc(C(=O)NNC(=S)NCC(C)C)cs1,6.2,0.6,-0.2,13.4*,-4.5,13.9*
Cc1cc(C)n2nc(C(=O)NN=Cc3ccccc3Cl)nc2n1,4.2,x,x,x,x,x
CC(=NNC(=O)c1ccccc1Br)c1ccc(N2CCOCC2)cc1,4.6,x,x,x,x,x
CC(O)[C@H]1CNCCN1CC1(c2ccccc2)CC1 (stereo partly drawn),8.7,-1.1,5.1,9.7,x,x
Cc1cc(NC(=O)c2cccs2)ncc1NC(=O)c1cccc(F)c1,-1.5,2.5,-4.6,2.1,x,x
C(=C\c1ccccc1)/C=N/n1cnnc1,x,-3.6,10.3*,-2.5,7.8,3.6
CCOC(=O)NC(Nc1nnc(SCC)s1)(C(F)(F)F)C(F)(F)F,0.4,-6.7,11.1*,5.9,-6.7,-5.3
C(=NNc1nc2ccccc2s1)c1ccc2c(c1)OCO2,-8.6,x,x,x,x,x
O=[N+]([O-])c1cc(C=NNc2nc3ccccc3[nH]2)c(O)cc1O,15.8,x,x,x,x,x
COc1ccc2sc(C)nc2c1NC(C)=O,0.1,-4.2,11.8*,5.0,-0.7,4.4
Nc1ccc(N2CCOCC2)c2nonc12,16.3,6.5,31.0*,-12.3,-3.9,-1.4
O=C(c1cc2ccccc2oc1=O)N1CCCC1,2.3,-3.9,14.6*,3.5,-5.7,-11.1
O=C(COC(=O)/C=C/c1cccc(F)c1)NNC(=O)c1ccccc1,1.5,-2.6,10.7*,3.9,-10.3,-5.1
COc1ccc(-n2c(C)nn(C)c2=O)cc1,0.8,1.2,9.9*,7.7,-8.5,-1.7
Nc1nnnn1/N=C/C=C/c1ccccc1,x,0.2,0.5,-1.3,x,x
SMILES,UCH37 inh,Rpn11 inh,PLC-gamma1 inh,PLCb3 inh,PLCgamma1 ctr,PLCbeta3 conf
O=C(c1cccc(S(=O)(=O)N2CCN(c3ccc(F)cc3)CC2)c1)N1CCCC(C(F)(F)F)C1 (stereo not drawn),3.7,-5.7,10.3*,-3.9,13.7*,5.2
CCOc1ccc(C=NOCC(=O)Nc2ccc3c(c2)OCO3)cc1,0.2,x,x,x,x,x
Cc1cc(C=NNC(=O)CC(=O)NC2CCCCC2)c(C)n1-c1ccc(Cl)cc1,6.0,x,x,x,x,x
COc1ccc(CNCCC(c2ccccc2)c2ccc(OC(C)C)cc2)cc1OC (stereo not drawn),1.6,-5.8,10.5*,6.8,1.5,4.5
Cc1ccc(OCc2ccc(C(=O)Nc3cc(C)on3)o2)c([N+](=O)[O-])c1,4.3,10.8,0.6,-6.9,x,x
COc1ccccc1C(=O)CSc1n[nH]c(N)n1,-0.2,-9.6,4.3,10.8*,-1.5,0.9
O=C(CSc1nc2ncc(Br)cc2[nH]1)c1cccc([N+](=O)[O-])c1,4.0,7.7,0.7,2.7,x,x
Cc1[nH]ccc(=O)c1OCc1c(Cl)cccc1Cl,1.9,4.0,3.7,1.5,x,x
Cc1cc(NC(=O)c2ccccc2)ncc1NC(=O)c1cccs1,2.9,4.2,-1.6,16.3*,-8.2,9.3
CCOC(=O)c1c(C)oc2cc(Br)c(OC)cc12,4.3,-3.5,9.8*,1.4,-4.1,-4.1
COc1ccccc1-n1cnc(N)c1C(=O)c1ccccc1,2.3,-3.9,12.2*,4.3,7.2,5.7
Cc1cc(Cl)ccc1OCC(=O)N1CCCN(C(=O)COc2ccc(Cl)cc2C)CC1,3.0,-24.6,10.1*,3.6,-9.4,-3.7
Cc1ccc(S(=O)(=O)N2CCOCC2)cc1NC(=O)c1cc2c(s1)CCC2,0.6,-2.2,10.1*,3.2,-5.8,-2.4
ON=C1C2C3C(Br)C4C5CC(C1C53)C24 (stereo not drawn),1.3,x,x,x,x,x
O=C1N2CCSC2=NC1(NS(=O)(=O)c1ccccc1)C(F)(F)F (stereo not drawn),5.7,-1.3,10.2*,4.6,1.6,2.2
CCCCCCC1CC(CSC(=N)N)OC1=O (stereo not drawn),5.0,-3.2,10.6*,5.7,7.1,-0.1
COc1ccc(C(C)=NNC(=O)c2sccc2-n2cccc2)cc1,-21.6,x,x,x,x,x
O=C(COc1ccc(C=NNC(=O)c2ccccc2Br)cc1)Nc1ccccc1,6.5,x,x,x,x,x
COc1ccc(OCCn2cc(/C(N)=N/O)c3ccccc32)cc1,1.7,-5.9,9.5,10.9*,8.5,1.6
COC(=O)C(NC(=O)c1ccc(F)cc1)(Nc1nc(C)cs1)C(F)(F)F (stereo not drawn),0.0,1.9,0.6,1.5,x,x
Cc1ccc(Oc2ccc(/C=N/O)cn2)cc1,x,-0.7,14.1*,0.8,-2.0,1.9
Cc1ccc(/C=C/C(=O)NCc2cccs2)cc1,3.9,0.2,8.0,12.8*,-7.0,-1.0
O=C(/C=C/c1cccc([N+](=O)[O-])c1)N1CCOCC1,2.3,-1.6,3.5,8.3,x,x
Cc1[nH]n(-c2ccccc2)c(=O)c1C(c1cccc([N+](=O)[O-])c1O)c1c(C)[nH]n(-c2ccccc2)c1=O,2.9,-3.4,31.3*,13.7*,4.2,3.5
CC1Cc2cc(/C=C3/SC(=S)NC3=O)ccc2O1 (stereo not drawn),10.3,17.7,0.2,-8.0,x,x
SMILES,UCH37 inh,Rpn11 inh,PLC-gamma1 inh,PLCb3 inh,PLCgamma1 ctr,PLCbeta3 conf
Cc1ccc(C=NNC(=O)c2c(-c3ccccc3)noc2C)o1,6.7,x,x,x,x,x
CCOc1ccc(N(CC(=O)NC2CCCC2)C(=O)CCC(=O)Nc2nc(C)cs2)cc1,5.9,3.3,0.8,-3.3,x,x
COc1ccc(N(C(=O)/C=C/c2ccc(OC)c(OC)c2)C2=CC3CCC(C2)N3C)cc1 (stereo not drawn),3.1,9.4,0.9,1.1,x,x
COC(=O)C1=C(O)/C(=C\c2ccc(OCC(=O)Nc3ccccc3OC)cc2)N=C1C,-25.7,-1.5,-2.7,-7.2,x,x
CC(C)(C)c1ccc(/C=N/NC(=O)C[n+]2ccccc2)cc1,x,2.2,9.9*,2.0,-8.1,-2.4
CCOC(=O)c1c(C)n(-c2ccc(C)cc2)c2c(CC(C)=O)c(Br)c(OC)c(O)c12,1.5,1.5,10.1*,6.6,-4.8,-2.5
CC(=NOC(=O)c1ccccc1Br)c1ccc(C)cc1,1.5,x,x,x,x,x
ON=Cc1ccc2cccc(OCc3ccccc3)c2n1,-49.9,x,x,x,x,x

# Assay outcomes: PubChem BioAssay, several laboratories
